NR2E3 ag-1 – NR2E3 (human) agonism | Q9Y5X4 | GST-NR2E3/biotin-RetCOR TR-FRET, 1536-well | inhibition of corepressor binding, % at 4.78 µM | 320,000 compounds, 0.12% hits | AID 2300;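 active = percent inhibition above the cutoff of mean plus 3 SD of all tested compounds, set per screening campaign, cut at about 20% in these data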;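 note: 0% = DMSO wells and 100% = biotin wells as full block of FRET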
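System: GST-NR2E3 and biotin-RetCOR proteins; probe or stimulus: 7 nM biotin-RetCOR; doses: compound at 4.8 µM, single dose; schedule: Compound–protein incubation for 5 h at 4 °C; detection: time-resolved FRET; read-out: percent inhibition; controls: biotin wells as high control, 0.6% DMSO wells as low control; format: 1536-well plates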
Neddylation inh – blocks human cullin neddylation; P61081+Q13564; AID 651699; TR-FRET cullin neddylation, biochemical; 360,000 compounds, 0.58% hits; calls only at 25 µM; in the data active = inhibition above about 36%
Target sequence (P61081 whole entry, looked up): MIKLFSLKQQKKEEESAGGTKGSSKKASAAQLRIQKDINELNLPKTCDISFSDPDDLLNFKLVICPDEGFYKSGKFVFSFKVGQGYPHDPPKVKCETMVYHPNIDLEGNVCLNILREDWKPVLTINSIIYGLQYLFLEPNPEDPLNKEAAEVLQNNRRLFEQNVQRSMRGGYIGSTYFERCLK
Target sequence (Q13564 whole entry, looked up): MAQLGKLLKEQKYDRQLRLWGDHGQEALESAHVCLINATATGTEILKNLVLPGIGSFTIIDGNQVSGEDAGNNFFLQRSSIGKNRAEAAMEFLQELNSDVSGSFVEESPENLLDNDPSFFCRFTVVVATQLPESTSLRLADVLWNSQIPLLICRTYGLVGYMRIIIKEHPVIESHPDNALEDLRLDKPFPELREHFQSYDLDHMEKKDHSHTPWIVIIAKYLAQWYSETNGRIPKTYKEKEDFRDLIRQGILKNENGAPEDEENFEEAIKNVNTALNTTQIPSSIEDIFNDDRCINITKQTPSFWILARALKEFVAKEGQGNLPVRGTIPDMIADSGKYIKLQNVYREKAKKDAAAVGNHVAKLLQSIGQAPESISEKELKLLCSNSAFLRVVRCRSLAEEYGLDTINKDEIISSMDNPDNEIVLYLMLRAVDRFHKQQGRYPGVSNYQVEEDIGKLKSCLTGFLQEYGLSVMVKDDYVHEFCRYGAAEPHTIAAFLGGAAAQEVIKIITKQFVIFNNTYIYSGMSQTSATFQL
PG9 Ab binder – small molecules binding HIV-1 gp120 antibody PG9; inhibition, % at 6.7 µM; 360,000 compounds, 0.43% hits; TR-FRET gp120-PG9 antibody binding; in the data active = inhibition above about 8.5%
Rev-erbA mod – modulates human Rev-erb alpha binding to DNA; P20393; Rev-erbα–FITC-DNA binding, fluorescence polarization, 90 min; activity, % at 10 µM; 370,000 compounds, 0.79% hits; AID 1259318;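 active = activity above about 14%, limit read from the data; passing the limit was not always enough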;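 note: 0% = DMSO wells with 35 nM protein and 100% = DMSO wells with 750 nM protein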
NR2E3 ag-2 – activates human NR2E3 receptor | Q9Y5X4 | CHO-S Gal4-NCOR/VP16-NR2E3 two-hybrid, luciferase | inhibition of corepressor binding, % at 3.98 µM | 360,000 compounds, 0.35% hits;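 active = inhibition above the mean of all tested compounds plus 3 SD, cut at about 70% in these data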;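 note: 0% = DMSO with NR2E3 transfected cells and 100% = cells lacking NR2E3 construct; higher means lower luciferase signal from less NR2E3 corepressor binding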
Neddyl conf – cullin neddylation inhibition, confirmation; shares compounds with Neddylation inh; TR-FRET cullin neddylation biochemical assay; calls only at 25 µM; 1,800 compounds, 13% hits; in the data active = inhibition above about 40%;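 note: neddylation substrate is the cullin 1 ring ligase complex with SKP2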
An asterisk follows results filed as active; i = inactive; x = no result shown; + = active, no number. This is a sample that favours compounds with a hit; in the whole collection about 2% have one here.

SMILES	NR2E3 ag-1	Neddylation inh	PG9 Ab binder	Rev-erbA mod	NR2E3 ag-2	Neddyl conf
CN(C)CCN(Cc1cc2cc3c(cc2[nH]c1=O)OCO3)C(=S)NCc1ccco1	-3	+	-1	3	11	i
COc1ccc(C(=O)N2CCC2(C)C(=O)NC(C)C)cc1OC (stereo not given)	x	i	0	-8	1	x
CCCCNS(=O)(=O)/C=C/c1ccccc1CNC(=O)OC(C)(C)C	x	x	x	4	x	x
O=C(Nc1nnc(-c2cccnc2)s1)c1cnc2ccccc2c1	x	x	x	-8	x	x
Cc1ccc2sc(NNC(=O)C3=COCCO3)nc2c1C	2	i	-1	-5	-30	x
Cc1ccc2nc(-c3ccc(NC(=O)CSc4nnc(-c5cc(-c6ccc(F)cc6)n[nH]5)n4N)cc3)sc2c1	x	x	x	9	x	x
CCOC(=O)N1CCN(C(=O)CSc2ccc3nnc(-c4ccccn4)n3n2)CC1	0	+	-2	1	-38	i
COc1ccc(C)cc1N(C(=O)c1snc(C(N)=O)c1N)C(C(=O)NC1CCCC1)c1ccc(F)cc1 (stereo not given)	2	+	-1	0	-4	x
COc1cc2cc(C(=O)N/N=C/c3ccc(F)cc3)[nH]c2cc1OC	0	+	0	0	-30	i
Cc1cccc(S(=O)(=O)C(C#N)c2nc3ccccc3nc2N2CC(C)OC(C)C2)c1 (stereo not given)	3	+	2	1	8	i
CC(C)CNc1oc(-c2ccccc2Cl)nc1C#N	3	+	-1	-3	-2	i
O=C(CN1CCOCC1)N1N=C(c2cccs2)CC1c1cccs1 (stereo not given)	2	i	2	0	-1	x
CCn1c(SC(C)C(=O)Nc2ccc3c(c2)OCCO3)nnc1C1CC1 (stereo not given)	1	i	0	-4	-3	x
COCCNC(=O)C(c1ccc(C)o1)N(C(=O)c1snc(C(N)=O)c1N)c1cccc(C)c1 (stereo not given)	2	+	0	3	-1	i
COC(=O)C1CSC(C)(C)C(=O)N1 (stereo not given)	1	i	1	3	15	x
COC(=O)[C@@]12C[C@@H](CC(=O)N3CCCC3)C(=O)N(Cc3ccc4c(c3)OCO4)C1=CCC(C)(C)C2	x	i	-2	3	x	x
O=C(Cn1nnc(-c2cc(C(F)(F)F)cc(C(F)(F)F)c2)n1)NNC(=S)Nc1ccc(Cl)cc1	2	+	-1	0	-44	i
c1coc(C2Nc3ccccc3C3OCCC23)c1 (stereo not given)	4	+	2	-2	5	i
COC(=O)c1ccc(/C=C2\CCn3c2nc2cc(C(=O)O)ccc2c3=O)cc1	1	+	x	x	-23	+
Cc1ccccc1NC(=O)Nc1cnccn1	1	i	3	5	12	x
CN(C)c1cccc(C(=O)NCc2ccc3c(c2)OCO3)c1	7	+	-4	2	-31	+
O=C1Nc2ccc(S(=O)(=O)N3CCCC3)c3cccc1c23	-3	+	0	2	-26	i
COc1cccc(-c2ccc(C#N)c(OC(=O)c3ccc(Cl)cc3)n2)c1	1	+	1	12	-19	i
COc1ccc(Nc2cc3n(c(=O)n2)CCc2cc(OC)c(OC)cc2-3)cc1	4	+	-2	-1	-56	x
C/C(=N/NS(=O)(=O)c1ccc(C(C)C)cc1)c1ccncc1	x	i	1	-1	26	x
SMILES	NR2E3 ag-1	Neddylation inh	PG9 Ab binder	Rev-erbA mod	NR2E3 ag-2	Neddyl conf
c1ccc2c(c1)ccn2CCCN1CCCCC1	x	i	-4	-2	-6	x
Cc1cc(N/N=C/c2ccc(F)cc2)nc(NCc2ccccc2)n1	3	i	0	1	-34	x
CCCCCCc1c(C)[nH]c2nc3ccccc3n2c1=O	-1	i	0	-16	-14	x
COc1ccc2oc(=O)c(-c3nnc(NCc4ccco4)s3)cc2c1	3	+	-2	2	-39	i
COc1ccc(C2C(C(=O)Nc3ccc(Cl)cc3)CCC(=O)N2c2ccc(OC)cc2)cc1 (stereo not given)	x	x	x	-3	x	x
CC(SC(=S)N(C)Cc1cccs1)C(=O)O (stereo not given)	1	i	-2	-8	-36	x
C/C=C(/C)C(=O)O[C@@H]1[C@H](OC(=O)C=C(C)C)c2c(ccc3ccc(=O)oc23)OC1(C)C	-1	i	3	-7	-5	x
Cc1ccc(Cl)cc1NC(=O)C(=O)N/N=C/c1ccc2c(c1)OCO2	x	+	-4	4	-36	i
CCN(C(=O)c1ccccc1)c1ccc([N+](=O)[O-])cc1	-4	i	-2	0	-2	x
Nc1cc(=O)[nH]c(SC/C=C/c2ccccc2)n1	-3	i	0	-1	12	x
CCn1c(=O)c2cc(C(=O)N3CCOCC3)sc2c2ccccc21	2	+	0	0	-45	x
O=c1c2c(nc3c(-c4ccccc4)c[nH]n13)CCCC2	-1	+	0	-6	-14	x
O=S1(=O)CCN(Cc2ccncc2)CC1	x	i	3	2	-16	x
CCN(CC(=O)NCc1cccs1)C(=O)/C=C/c1cc(OC)c(OC)c(OC)c1	x	+	0	7	-9	+
O=C(NCc1ccc(F)c(F)c1)c1cccc2c(-c3cccnc3)coc12	x	i	0	8	6	x
O=C(Nc1nnc(SCc2c(Cl)cccc2Cl)s1)c1ccc2ncsc2c1	-2	x	x	x	x	x
CCCCn1c(=NC(=O)c2ccc3c(c2)OCO3)c(C#N)cc2c(=O)n3cccc(C)c3nc21	5	+	-3	2	-13	i
CCOC(=O)[C@]12CCCCC/C=C\1N(CCc1ccc(Cl)cc1)C(=O)[C@H]2CC(=O)N1CCN(C(=O)c2ccco2)CC1	x	x	x	-5	x	x
O=C(COc1ccc2ccccc2c1)NNC(=O)Cc1cccc2ccccc12	-1	i	2	-4	-9	x
O=C(O)c1sc2cc(C(F)(F)F)cnc2c1-c1cccs1	-3	+	-4	-5	5	+
CCN1C(=O)C2(C(C(=O)c3ccc(C)o3)=C(O)C(=O)N2CCCN2CCOCC2)c2ccccc21 (stereo not given)	7	i	1	-1	-14	x
CC(NC(=O)C(C)N1c2cccc3cccc(c23)S1(=O)=O)c1ccccc1 (stereo not given)	3	+	0	1	-24	i
COc1cccc(/C=N/NC(=O)CSc2cccc3cccnc23)c1	0	+	-1	2	4	i
COC(=O)[C@]12C[C@H](CC(=O)NCc3cccs3)C(=O)N(Cc3ccco3)C1=C[C@H](C(C)(C)C)O[C@@H]2C	x	x	x	5	x	x
COC(=O)[C@]12C[C@H](CC(=O)N3CCOCC3)C(=O)N(Cc3ccco3)C1=C[C@H](C(C)C)O[C@@H]2C1CC1	x	x	x	3	x	x
CCC[C@@H]1C[C@@H](C(=O)N[C@H]([C@H]2O[C@H](SC)[C@H](O)[C@@H](O)[C@H]2O)[C@H](C)O)N(C)C1	x	x	x	-4	x	x
CC(=O)Nc1ccc(NC(=O)c2cc(=O)c3ccccc3o2)cc1	2	i	0	-1	-55	x
CCOc1cc(S(=O)(=O)NCc2ccco2)c(OCC)cc1-n1cnnn1	-1	+	0	-1	-18	x
